The text below walks through data of ChEMBL document CHEMBL1821692, “Synthesis and evaluation of diarylthiazole derivatives that inhibit activation of sterol regulatory element-binding proteins” (J Med Chem, 2011).

Broadly, the Papp is the rate of passage across a membrane or cell layer, normalised by area and donor concentration. A word on the solubility: it is how much of the substance goes into solution per volume. Lower therefore signals a poorly soluble substance.

Data set [1] can be described thus: Apparent permeability at 10 uM after 4 hrs by PAMPA. Format: ADME. The method, boiled down:
(§1)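 Passive diffusion across 15% soy lecithin in n-dodecane artificial membrane on a filter plate. […] Sandwich incubated 4 h at 37 °C. Acceptor, donor and initial donor solutions quantified by LC-MS/MS; Papp and % membrane retention calculated.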
(In PAMPA a lipid-coated filter parts donor from acceptor wells.)

A short description of data set [2]: Aqueous solubility of the compound at pH 3 after 24 hrs by LC-MS/MS analysis. Format: physicochemical. To be noted: buffer, pH 3, 24 h. The method, boiled down:
(§2)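 DMSO stock diluted to 250 μM in aqueous buffer at pH 3 or pH 7 and held 24 h. Solution filtered through a 0.22 μm membrane; compound in the filtrate quantified by LC-MS/MS.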

A short description of data set [3]: Apparent permeability assessed as membrane retention at 10 uM after 4 hrs by PAMPA. Format: ADME. The method, boiled down:
as §1

Data set [4] has as its system Hepatocyte. The data set is described as follows: Metabolic stability in mouse hepatocytes at 1 uM after 90 mins by LC-MS/MS analysis. Format: ADME, cell-based. To be noted: 1.5 h. The method, boiled down:
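Each compound at 1 μM incubated at 37 °C in Leibovitz L-15 medium with mouse hepatocytes (3×10^5 cells mL⁻¹), in duplicate with shaking. […] After centrifugation the supernatant went to LC-MS/MS. Controls were compound in medium alone, and 7-ethoxycoumarin/7-hydroxycoumarin for phase I/II activity.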

Data set [5] is described as follows: Aqueous solubility of the compound at pH 7 after 24 hrs by LC-MS/MS analysis. The format is physicochemical. To be noted: buffer, pH 7, 24 h. The method, boiled down: as §2
The test system of data set [6] is Hepatocyte. In words: Half life in mouse hepatocytes at 1 uM after 90 mins by LC-MS/MS analysis. The format is ADME, cell-based, Liver. To be noted: 1.5 h. The method, boiled down: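 Compound at 1 μM incubated at 37 °C with shaking in Leibovitz L-15 medium with mouse hepatocytes (3×10^5 cells mL⁻¹), in duplicate. […] Medium-only incubations served as negative controls; 7-ethoxycoumarin and 7-hydroxycoumarin were positive controls for phase I/II activity.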

Data set [7] concerns the target T1, Sterol regulatory element-binding protein 2 (Homo sapiens) (UniProt Q12772).
T1 sequence (whole entry): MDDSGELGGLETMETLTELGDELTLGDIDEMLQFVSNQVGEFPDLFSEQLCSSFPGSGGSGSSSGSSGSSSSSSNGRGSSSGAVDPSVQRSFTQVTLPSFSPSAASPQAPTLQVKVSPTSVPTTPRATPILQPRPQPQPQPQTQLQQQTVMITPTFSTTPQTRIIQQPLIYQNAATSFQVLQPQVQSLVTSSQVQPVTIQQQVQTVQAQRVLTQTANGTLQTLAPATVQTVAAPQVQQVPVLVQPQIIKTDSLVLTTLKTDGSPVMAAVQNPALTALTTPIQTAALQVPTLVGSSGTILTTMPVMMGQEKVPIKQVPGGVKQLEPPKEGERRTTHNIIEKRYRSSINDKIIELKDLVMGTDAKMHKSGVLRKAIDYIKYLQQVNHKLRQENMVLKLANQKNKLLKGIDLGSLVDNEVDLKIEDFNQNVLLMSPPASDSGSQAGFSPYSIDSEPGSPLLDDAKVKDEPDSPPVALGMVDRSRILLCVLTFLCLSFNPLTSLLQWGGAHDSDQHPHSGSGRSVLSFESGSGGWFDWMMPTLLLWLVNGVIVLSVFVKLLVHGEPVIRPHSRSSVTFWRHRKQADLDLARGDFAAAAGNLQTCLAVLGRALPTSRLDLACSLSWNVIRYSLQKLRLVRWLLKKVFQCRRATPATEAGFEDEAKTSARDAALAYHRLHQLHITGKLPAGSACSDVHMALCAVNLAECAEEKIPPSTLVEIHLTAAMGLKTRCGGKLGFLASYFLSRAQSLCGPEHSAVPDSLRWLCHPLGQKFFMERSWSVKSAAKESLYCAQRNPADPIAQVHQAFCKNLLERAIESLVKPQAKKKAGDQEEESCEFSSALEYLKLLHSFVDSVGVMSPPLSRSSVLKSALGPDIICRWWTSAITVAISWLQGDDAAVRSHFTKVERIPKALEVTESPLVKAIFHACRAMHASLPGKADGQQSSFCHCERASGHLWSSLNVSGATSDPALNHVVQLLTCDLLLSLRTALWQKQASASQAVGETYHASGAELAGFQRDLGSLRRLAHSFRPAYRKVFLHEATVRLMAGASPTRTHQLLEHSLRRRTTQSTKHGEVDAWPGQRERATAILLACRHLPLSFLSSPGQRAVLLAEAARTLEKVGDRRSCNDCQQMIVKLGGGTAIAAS
To be noted: CHO-K1; 1 to 20 uM.

Values after ≈ are worked out from the molar mass of the structure shown. Active and inactive are the calls of the source. The calls are words filed in the database; no cut-off is given here.

For `CCCc1cc(-c2nc(-c3ccc(C)cc3)cs2)ccn1` [FATOSTATIN], the apparent permeability coefficient (Papp) in data set [1] came to 0.7555 ×10⁻⁶ cm/s. For the same molecule, the solubility in data set [2] came out at 80 µM (≈ 23.6 µg/mL); in data set [5], 2 µM (≈ 0.589 µg/mL). For the same molecule, the Activity in data set [3] is 94%. Further, the Stability result in data set [4] is “Stable”. The molecule also returned a t1/2 in data set [6] of 10.1 min.

`CC(=O)CC(c1ccccc1)c1c(O)c2ccccc2oc1=O` (stereo not given) [WARFARIN]: in data set [3], the Activity amounted to 0%.

On to `CCCc1cc(-c2nc(-c3ccc(NS(C)(=O)=O)cc3)cs2)ccn1`, for which the Papp in data set [1] is 14.98 ×10⁻⁶ cm/s. For the same molecule, the values for the solubility in data set [2] and in data set [5] were more than 225 µM and 33 µM (≈ 12.3 µg/mL), respectively. Besides, the Activity in data set [3] is 97.35%. Moreover, the Stability result in data set [4] is reported as “Stable”. The t1/2 in data set [6] is recorded as 44.4 min. Besides, the inhibition entry in data set [7] was “inactive”.

With `CCCc1cc(-c2nc(-c3ccc(NC(C)C)cc3)cs2)ccn1`, the Papp in data set [1] is given as 1.059 ×10⁻⁶ cm/s. Also, the solubility in data set [2] is more than 225 µM; in data set [5] it was 3 µM (≈ 1.01 µg/mL). In data set [3], the Activity was 93.95%. Further, the Stability result in data set [4] is recorded as “Stable”. Moreover, the t1/2 in data set [6] is listed as 22.4 min.
